Data on two molecules can be found in paper PMC7302971 (Bioorganic chemistry, 2020).

Molecules are shown by their SMILES.

Experiment [1] concerns K-562 leukemia cells. Kind of experiment: Differential Nuclear Staining. Format: cell-based, human. A digest of the protocol: (§1)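 Cells were seeded at 10,000/well and exposed to test compound for 48 h at 1% (v/v) final DMSO. The first screen used a single concentration with controls in quadruplicate. Dose-response used 0.5–100 μM in triplicate. Controls: DMSO vehicle, hydrogen peroxide (positive), untreated (negative). Hoechst 33342 plus PI were added 2 h before automated imaging, and colocalised signal was scored as dead. […] Two-tailed t-test versus DMSO.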

The test system of experiment [2] is CEM leukemia cells. Kind of experiment: Differential Nuclear Staining. Format: cell-based, human. Conditions: 48 h. A digest of the protocol: as §1
Experiment [3] deals with T1, HDAC8 (Homo sapiens, UniProt Q9BY41).
T1 sequence (Q9BY41 1-377): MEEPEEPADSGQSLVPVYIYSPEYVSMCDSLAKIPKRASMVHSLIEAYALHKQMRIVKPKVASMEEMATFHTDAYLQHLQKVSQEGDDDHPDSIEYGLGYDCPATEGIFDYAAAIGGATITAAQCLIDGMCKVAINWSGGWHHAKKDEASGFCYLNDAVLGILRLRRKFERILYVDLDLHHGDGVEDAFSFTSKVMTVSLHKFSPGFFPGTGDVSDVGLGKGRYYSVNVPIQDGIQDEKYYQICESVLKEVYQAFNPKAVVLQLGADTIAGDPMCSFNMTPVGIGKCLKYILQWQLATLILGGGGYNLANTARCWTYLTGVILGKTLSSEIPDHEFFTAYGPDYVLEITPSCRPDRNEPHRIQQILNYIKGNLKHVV
The experiment in a line: HDAC enzyme activity assay. The class given is biochemical. As to conditions: for remaining activity at 50 µM: read-out: Residual HDAC8 activity at 50 μM. The method, boiled down: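 HDAC4 and HDAC8 were in-house recombinant enzymes. Each was preincubated with inhibitor, either a single 50 μM screen or serial dilutions, for 60 min at 30 °C in Tris-HCl pH 8.0/KCl/Pluronic buffer. Substrate was 20 μM Boc-Lys(trifluoroacetyl)-AMC for 60 min at 30 °C, stopped with 1.7 μM SATFMK, and developed with trypsin. AMC fluorescence was read at 350/450 nm and reported as residual activity or as IC50 from a four-parameter logistic fit.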

The subject of experiment [4] is CEM cells. Kind of experiment: Apoptosis by annexin V-FITC/PI flow cytometry. The class given is cell-based, human. Conditions: compound at CC50 (IC50) concentration, 24 h. The method, boiled down: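 CEM cells were seeded in 24-well plates and held overnight at 37 °C in CO2. Medium was replaced and cells were exposed to test compound for 24 h. Controls were untreated cells and 1% DMSO. Cells were PBS-washed and spun at 500 × g for 5 min at 4 °C, then resuspended in ice-cold binding buffer with annexin V-FITC and PI. They were kept 15 min on ice in the dark, diluted, and read by flow cytometry for live and apoptotic fractions.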
(In flow cytometry, cells or beads pass a laser one at a time.)

For experiment [5], the target named is HDAC3 (Homo sapiens, UniProt O15379). The experiment in a line: HDAC enzyme activity assay. The class given is biochemical. The method, boiled down:
(§2)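 Commercial enzyme was preincubated with serial inhibitor dilutions for 60 min at 30 °C in 25 mM Tris-HCl pH 8.0, 75 mM KCl and 0.001% Pluronic F-127. Reaction was started with 50 μM Boc-Lys(acetyl)-AMC, run 60 min at 30 °C, and stopped with 4.17 μM SAHA. Trypsin (0.4 mg/ml) released AMC, read at Ex 350/Em 450 nm. IC50 came from a four-parameter logistic fit.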

The target of experiment [6] is HDAC2 (Homo sapiens, UniProt Q92769). The experiment in a line: HDAC enzyme activity assay. Format: biochemical. The method, boiled down:
as §2

For experiment [7], the target named is T2, HDAC6 (Homo sapiens, UniProt Q9UBN7).
T2 sequence (Q9UBN7 1-1215): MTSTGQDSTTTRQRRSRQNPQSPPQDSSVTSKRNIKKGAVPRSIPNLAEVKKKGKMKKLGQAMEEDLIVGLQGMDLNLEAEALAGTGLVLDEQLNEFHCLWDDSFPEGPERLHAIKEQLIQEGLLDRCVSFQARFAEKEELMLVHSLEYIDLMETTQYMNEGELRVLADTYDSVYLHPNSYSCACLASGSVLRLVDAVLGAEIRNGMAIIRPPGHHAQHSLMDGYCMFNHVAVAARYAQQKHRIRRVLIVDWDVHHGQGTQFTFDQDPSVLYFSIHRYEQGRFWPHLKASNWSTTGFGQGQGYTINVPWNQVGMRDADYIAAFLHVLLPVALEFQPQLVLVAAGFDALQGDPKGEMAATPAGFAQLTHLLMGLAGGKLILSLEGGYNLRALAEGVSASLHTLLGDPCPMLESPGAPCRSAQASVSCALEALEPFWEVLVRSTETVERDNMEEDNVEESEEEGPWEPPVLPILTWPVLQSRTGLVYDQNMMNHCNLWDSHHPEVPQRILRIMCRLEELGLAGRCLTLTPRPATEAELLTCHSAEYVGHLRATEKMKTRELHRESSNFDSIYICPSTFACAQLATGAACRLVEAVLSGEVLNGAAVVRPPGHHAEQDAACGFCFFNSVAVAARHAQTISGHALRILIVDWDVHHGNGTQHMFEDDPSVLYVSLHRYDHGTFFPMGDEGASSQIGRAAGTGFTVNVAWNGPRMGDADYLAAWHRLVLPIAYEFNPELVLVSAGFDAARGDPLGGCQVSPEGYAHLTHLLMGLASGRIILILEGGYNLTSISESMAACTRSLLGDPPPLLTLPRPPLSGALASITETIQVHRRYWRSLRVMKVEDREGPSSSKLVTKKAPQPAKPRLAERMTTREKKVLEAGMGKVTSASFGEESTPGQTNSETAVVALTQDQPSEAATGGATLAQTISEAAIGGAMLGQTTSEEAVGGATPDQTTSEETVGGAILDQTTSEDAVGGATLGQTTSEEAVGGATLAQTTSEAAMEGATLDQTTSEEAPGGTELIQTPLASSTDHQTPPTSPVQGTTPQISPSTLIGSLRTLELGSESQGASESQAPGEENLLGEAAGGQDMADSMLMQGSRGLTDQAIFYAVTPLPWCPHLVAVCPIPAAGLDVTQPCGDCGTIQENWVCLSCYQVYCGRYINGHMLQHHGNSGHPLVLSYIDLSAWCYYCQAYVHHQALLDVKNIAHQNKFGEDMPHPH
Kind of experiment: HDAC enzyme activity assay. Format: biochemical. The method, boiled down: as §2

The test system of experiment [8] is KCL-22 leukemia cells. Kind of experiment: Differential Nuclear Staining. The class given is cell-based, human. Conditions: Homo sapiens, KCL-22, 48 h. The method, boiled down:
as §1

The target in experiment [9] is HDAC5 (Homo sapiens, UniProt Q9UQL6). Kind of experiment: HDAC enzyme activity assay. The class given is biochemical. The method, boiled down: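 Commercial HDAC5 was preincubated with serial inhibitor dilutions for 60 min at 30 °C in Tris-HCl pH 8.0 buffer. Reaction used 20 μM Boc-Lys(trifluoroacetyl)-AMC for 60 min at 30 °C and was stopped with 1.7 μM SATFMK. Trypsin development followed, then AMC fluorescence at 350/450 nm. IC50 came from a four-parameter logistic fit.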
HDAC5, sequence (Q9UQL6 whole entry): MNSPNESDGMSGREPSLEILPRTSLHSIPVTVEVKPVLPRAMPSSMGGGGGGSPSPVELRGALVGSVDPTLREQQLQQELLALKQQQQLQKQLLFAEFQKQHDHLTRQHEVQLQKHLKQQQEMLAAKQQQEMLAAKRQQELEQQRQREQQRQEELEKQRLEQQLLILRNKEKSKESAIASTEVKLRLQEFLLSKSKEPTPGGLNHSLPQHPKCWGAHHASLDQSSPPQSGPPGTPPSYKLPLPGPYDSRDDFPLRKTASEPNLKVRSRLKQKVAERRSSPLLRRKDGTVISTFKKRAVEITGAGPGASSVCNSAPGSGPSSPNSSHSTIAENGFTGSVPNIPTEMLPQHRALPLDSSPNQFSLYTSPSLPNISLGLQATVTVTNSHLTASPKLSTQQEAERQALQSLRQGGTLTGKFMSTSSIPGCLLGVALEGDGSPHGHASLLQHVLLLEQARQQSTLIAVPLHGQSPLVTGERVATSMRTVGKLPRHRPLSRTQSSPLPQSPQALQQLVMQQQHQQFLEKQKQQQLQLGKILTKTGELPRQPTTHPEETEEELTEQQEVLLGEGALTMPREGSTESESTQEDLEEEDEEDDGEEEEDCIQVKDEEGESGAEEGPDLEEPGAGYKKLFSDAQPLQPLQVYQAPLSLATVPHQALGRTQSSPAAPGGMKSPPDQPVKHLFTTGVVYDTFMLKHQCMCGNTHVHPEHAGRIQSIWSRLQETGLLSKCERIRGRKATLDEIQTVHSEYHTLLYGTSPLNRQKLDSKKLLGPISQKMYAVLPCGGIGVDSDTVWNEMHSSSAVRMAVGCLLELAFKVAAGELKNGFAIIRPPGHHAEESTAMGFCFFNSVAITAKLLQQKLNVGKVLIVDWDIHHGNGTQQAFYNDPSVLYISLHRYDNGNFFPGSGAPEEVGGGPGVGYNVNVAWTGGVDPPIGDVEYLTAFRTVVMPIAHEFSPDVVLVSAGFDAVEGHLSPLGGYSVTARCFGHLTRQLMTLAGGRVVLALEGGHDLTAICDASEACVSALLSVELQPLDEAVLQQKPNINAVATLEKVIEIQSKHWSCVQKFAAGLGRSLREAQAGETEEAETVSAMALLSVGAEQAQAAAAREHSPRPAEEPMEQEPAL

HDAC3, sequence (O15379 whole entry): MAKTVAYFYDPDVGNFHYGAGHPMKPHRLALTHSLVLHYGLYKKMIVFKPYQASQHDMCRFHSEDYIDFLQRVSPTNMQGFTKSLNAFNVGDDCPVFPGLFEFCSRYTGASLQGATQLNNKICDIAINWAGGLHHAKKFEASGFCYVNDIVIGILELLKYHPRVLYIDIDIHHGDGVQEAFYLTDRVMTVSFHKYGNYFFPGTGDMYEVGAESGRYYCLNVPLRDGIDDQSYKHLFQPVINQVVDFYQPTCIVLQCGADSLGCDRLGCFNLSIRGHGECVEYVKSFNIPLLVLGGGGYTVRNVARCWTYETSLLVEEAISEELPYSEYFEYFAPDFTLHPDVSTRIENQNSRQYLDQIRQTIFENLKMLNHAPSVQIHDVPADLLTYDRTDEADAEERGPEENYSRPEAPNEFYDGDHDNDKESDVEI
HDAC3, sequence (Q9Y618 395-489 partner limits assumed): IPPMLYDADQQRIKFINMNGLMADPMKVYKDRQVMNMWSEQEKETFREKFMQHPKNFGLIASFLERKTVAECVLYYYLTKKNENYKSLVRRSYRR
HDAC2, sequence (Q92769 whole entry): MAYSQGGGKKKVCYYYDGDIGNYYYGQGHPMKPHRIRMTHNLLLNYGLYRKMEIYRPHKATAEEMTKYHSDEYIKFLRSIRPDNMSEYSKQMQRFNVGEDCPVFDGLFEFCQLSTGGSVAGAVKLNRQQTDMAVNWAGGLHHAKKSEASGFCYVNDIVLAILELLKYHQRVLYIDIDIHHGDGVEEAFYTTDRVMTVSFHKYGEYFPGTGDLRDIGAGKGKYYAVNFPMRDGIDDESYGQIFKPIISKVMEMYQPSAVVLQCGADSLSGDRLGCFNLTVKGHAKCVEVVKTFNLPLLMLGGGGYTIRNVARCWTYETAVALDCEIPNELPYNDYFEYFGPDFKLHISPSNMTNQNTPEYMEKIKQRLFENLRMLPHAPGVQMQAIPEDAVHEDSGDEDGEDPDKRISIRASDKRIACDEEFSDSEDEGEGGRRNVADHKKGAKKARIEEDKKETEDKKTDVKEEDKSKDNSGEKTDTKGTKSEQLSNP

Consider `Cc1c(NC(=O)CN2C(=O)SC(=Cc3ccccn3)C2=O)c(=O)n(-c2ccccc2)n1C` [Compound P10, N-(1,5-dimethyl-3-oxo-2-phenyl-2,3-dihydro-1H-pyrazol-4-yl)-2-(2,4-dioxo-5-(pyridin-2-ylmethylene)thiazolidin-3-yl)acetamide], for which the “cell death at 100 μM” value is listed as 27.06% cell death at 100 μM in experiment [1] (K562, DNS assay, 48 h, 100 μM) and 2.39% cell death at 100 μM in experiment [2] (CEM, DNS assay, 100 μM). Besides, the IC50 in [3] is 23 ± 1.1 µM; in [5] it was over 50 µM; in experiment [6] it was 45 µM; in [7], 26 µM; in experiment [9] it was 43 µM. The remaining activity at 50 µM in experiment [3] amounted to 17%. This molecule also returned a live cells in experiment [4] of 29.89%. The “percent of apoptotic cells” value in experiment [4] came to 55.19%. Besides, in experiment [8], it took 17.4 ± 2.4 µM to reach half-maximal cytotoxicity (CC50).
In the case of `O=C(CN1C(=O)SC(=Cc2ccccn2)C1=O)Nc1nc2ccccc2s1` [Compound P19, N-(benzo[d]thiazol-2-yl)-2-(2,4-dioxo-5-(pyridin-2-ylmethylene)thiazolidin-3-yl)acetamide], the CC50 in [1] (Homo sapiens, K562, 48 h) stood at 85.4 ± 3.25 µM; in experiment [2] (Homo sapiens), 79.9 ± 3.74 µM; in experiment [8] it was 43.2 ± 0.23 µM. Moreover, the IC50 in experiment [3] was 9.3 ± 1 µM; in experiment [5], over 50 µM; in experiment [6], 41 µM; in experiment [7] it was 17 µM; in experiment [9], over 50 µM. In [3], the remaining activity at 50 µM is 22%. The live cells in [4] worked out at 30.86%. For the same molecule, the “percent of apoptotic cells” value in [4] was found to be 60.97%.

As a reminder, the IC50 is the point on the concentration scale where inhibition reaches its midpoint. One may read the CC50 as the concentration that lowers cell viability or growth by half.
